Source: paper PMC10674630 (Diabetes, Metabolic Syndrome and Obesity, 2023)
“Also recorded” adds a separate entry of the source.

Experiments:
ATCC 25923 [1] = settings: for Fold Change: MIC of antibiotic, alone vs with surfactin; for FICI: antibiotic + surfactin
[2] = system: S. aureus (ATCC 25923 and MRSA SA 452); experiment: Checkerboard assay, both strains; assay type: cell-based; settings: for Conversion of resistance to sensitivity by surfactin: addition of at least 64 μg/mL of surfactin, ATCC 25923 and MRSA; for Interaction with surfactin (in words): S. aureus (ATCC 25923 and MRSA)
SA 452 [3] = settings: for Fold Change: MIC of antibiotic, alone vs with surfactin; for FICI: antibiotic + surfactin
SA 452 [4] = experiment: Mutant prevention concentration, SA 452; assay type: cell-based, S. aureus
[5] = system: S. aureus (ATCC 25923 and MRSA SA 452); experiment: Mutant prevention / resistance selection, both strains; assay type: cell-based; settings: combination of oxacillin and surfactin
Procedure, shortened: (§1)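 Strains were grown 24 h in MH broth, centrifuged at 4000×g for 10 min and resuspended to 1×1010 CFU/mL. […] MPC was the lowest concentration preventing colonies. MPC/MIC ratio defined the mutant selection window.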

ATCC 25923 [6] = experiment: Mutant prevention concentration, ATCC 25923; assay type: cell-based, S. aureus
Procedure, shortened: as §1

Structure (SMILES) | Fold Change (ATCC 25923 [1]) | Interaction with surfactin (in words) (ATCC 25923 [1]) | Conversion of resistance to sensitivity by surfactin [2] | Interaction with surfactin (in words) [2] | Fold Change (SA 452 [3]) | FICI (SA 452 [3]) | Interaction with surfactin (in words) (SA 452 [3]) | FICI (ATCC 25923 [1]) | MIC/MPC (SA 452 [4]; oxacillin alone, SA 452) | MIC (SA 452 [4]; oxacillin alone, SA 452, unit not in table) | Decrease of MPC/MIC value (SA 452 [4]; with surfactin vs oxacillin alone, MRSA) [fold] | Mutant selection window (MSW), in words [5] | MIC/MPC (text: MPC/MIC ratio) (ATCC 25923 [6]; oxacillin alone) | MIC (ATCC 25923 [6]; oxacillin alone, unit not in table) | Decrease of MPC/MIC value (ATCC 25923 [6]; with 64 μg/mL of surfactin vs oxacillin alone) [fold]
CC1(C)S[C@@H]2[C@H](NC(=O)[C@H](N)c3ccccc3)C(=O)N2[C@H]1C(=O)O [Ampicillin] | 8 | synergistic effects | converted them to sensitivity | synergies; also recorded: synergistic effects | 128 | 0.133 | significantly synergistic effects |  |  |  |  |  |  |  | 
O=C(O)c1cn(C2CC2)c2cc(N3CCNCC3)c(F)cc2c1=O [Ciprofloxacin] |  |  |  |  |  | 2 |  |  |  |  |  |  |  |  | 
CC[C@H]1OC(=O)[C@H](C)[C@@H](O[C@H]2C[C@@](C)(OC)[C@@H](O)[C@H](C)O2)[C@H](C)[C@@H](O[C@@H]2O[C@H](C)C[C@H](N(C)C)[C@H]2O)[C@](C)(O)C[C@@H](C)C(=O)[C@H](C)[C@@H](O)[C@]1(C)O [Erythromycin] |  |  |  |  |  | 2 |  |  |  |  |  |  |  |  | 
CNC(C)C1CCC(N)C(OC2C(N)CC(N)C(OC3OCC(C)(O)C(NC)C3O)C2O)O1 (stereo not drawn) [Gentamicin] |  |  |  |  |  | 0.25 | significantly synergistic effects |  |  |  |  |  |  |  | 
Cc1onc(-c2ccccc2)c1C(=O)N[C@@H]1C(=O)N2[C@@H]1SC(C)(C)[C@@H]2C(=O)O [Oxacillin] | 8 | synergistic effects | converted them to sensitivity | synergies; also recorded: synergistic effects |  | 0.156 | significantly synergistic effects | 0.25 | >32 | 8 | ≥ 2 | narrowed the MSW for oxacillin against MRSA | 32 | 0.5 | 8
CN(C)[C@@H]1C(O)=C(C(N)=O)C(=O)[C@@]2(O)C(O)=C3C(=O)c4c(O)cccc4[C@@](C)(O)[C@H]3C[C@@H]12 [Tetracycline] | 16 | synergistic effects | converted them to sensitivity | synergies; also recorded: synergistic effects | 128 | 0.133 | significantly synergistic effects | 0.188 |  |  |  |  |  |  | 
